This note sets out measurements from ChEMBL document CHEMBL2029342, “Design and synthesis of gambogic acid analogs as potent cytotoxic and anti-inflammatory agents” (Bioorg Med Chem Lett, 2012).

SMILES strings stand for the structures. Values after ≈ are worked out from the molar mass of the structure shown. Some results are limits rather than exact numbers.

The nature of assay [1]: Cytotoxicity against human KBVIN cells by MTT assay. The format is functional, cell-based. An outline of the steps:
(§1)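 MTT colorimetric assay of cell viability. IC50 is expressed in μg/mL as the mean of 3 determinations.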

The test system of a further assay is A549. Kind of assay: Cytotoxicity against human A549 cells by MTT assay. The format is functional, cell-based. In short, it runs like this:
as §1

The next assay has as its system DU-145. Kind of assay: Cytotoxicity against human DU145 cells by MTT assay. The format is functional, cell-based. An outline of the steps: as §1
For orientation: Tetrazolium dyes change colour on reduction, which living cells bring about.

A short description of assay [2]: Antiinflammatory activity in human neutrophils assessed as inhibition of fMLP/CB-induced superoxide anion generation at 10 ug/mL after 15 mins by cytochrome c reduction assay. The format is functional. Conditions: Neutrophil, 0.25 h. In short, it runs like this: (§2)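 Human neutrophils stimulated with fMLP/CB; superoxide anion generation and elastase release were measured. IC50 is the concentration giving 50% inhibition. Where 50% inhibition was not reached at any tested dose, % inhibition at 10 μg/mL is reported. Mean ± S.E.M., n = 3-5.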

Assay [3] can be described thus: Antiinflammatory activity in human neutrophils assessed as inhibition of fMLP/CB-induced elastase release using MeO-Suc-Ala-Ala-Pro-Val-MC as substrate at 10 ug/mL by spectrophotometry. The format is functional. Conditions: Neutrophil. In short, it runs like this: as §2
Assay [4] is described as follows: Antiinflammatory activity in human neutrophils assessed as inhibition of induced superoxide anion generation at 10 ug/mL after 15 mins by cytochrome c reduction assay in the absence of fMLP/CB. The format is functional. Conditions: Neutrophil, 0.25 h.
A short description of assay [5]: Antiinflammatory activity in human neutrophils assessed as inhibition of elastase release using MeO-Suc-Ala-Ala-Pro-Val-MC as substrate at 10 ug/mL by spectrophotometry in the absence of fMLP/CB. The format is functional. Conditions: Neutrophil.
Assay [6] can be described thus: Antiinflammatory activity in human neutrophils assessed as inhibition of fMLP/CB-induced superoxide anion generation after 15 mins by cytochrome c reduction assay. Conditions: Neutrophil, 0.25 h. The format is functional, cell-based. In short, it runs like this:
as §2

The next assay relates to Neutrophil. Kind of assay: Ratio of PMSF IC50 to compound IC50 for antiinflammatory activity in human neutrophils assessed as inhibition of fMLP/CB-induced elastase release. The format is functional.
The subject of another assay is KB. The assay is described as follows: Cytotoxicity against human KB cells by MTT assay. The format is functional, cell-based. In short, it runs like this: as §1
Assay [7] is described as follows: Antiinflammatory activity in human neutrophils assessed as inhibition of fMLP/CB-induced elastase release using MeO-Suc-Ala-Ala-Pro-Val-MC as substrate by spectrophotometry. The format is functional, cell-based. Conditions: Neutrophil. An outline of the steps: as §2
Assay [8] is described as follows: Antiinflammatory activity in human neutrophils pretreated with cytochalasin B assessed as inhibition of fMLP/CB-induced superoxide anion generation after 15 mins by cytochrome c reduction assay. The format is functional, cell-based. Conditions: Neutrophil. An outline of the steps:
as §2

By IC50 is commonly meant the concentration that inhibits the measured activity by half. Usually inhibition stands for the relative decrease from the control value, in per cent. Turning to `COc1ccc2c(=O)c3c(O)cc(O)cc3oc2c1`, the 50% inhibitory concentration (IC50) (in [1]; in the assay with A549; in the assay with DU-145) was above 10 µg/mL in each case. Also, the inhibition at 10 µg/mL in assay [2] is 45.2%; in [3] it was 23.6%.

Consider `COc1ccc2c(=O)c3c(O)cc(OC)cc3oc2c1`, for which the half-maximal inhibitory concentration (IC50) (in assay [1]; with A549; in the assay on DU-145) was above 10 µg/mL throughout. Further, the inhibition at 10 µg/mL in [2] was determined as 31.3%; in assay [3], 26.5%.

With `CC(C)=CCc1c(O)c(CC=C(C)C)c2oc3cc(O)ccc3c(=O)c2c1O`, the IC50 in [1] worked out at 6.7 µg/mL (≈ 17.6 µM); in the assay on A549, 6.4 µg/mL (≈ 16.8 µM); in the assay with DU-145, 3.9 µg/mL (≈ 10.3 µM). In addition, the inhibition at 10 µg/mL came to 101% in [4] and 102% in [5].

For the compound `CC(C)=CCc1c(O)cc2oc3cc(O)ccc3c(=O)c2c1O`, the figures for the half-inhibitory concentration (IC50) (in assay [1]; with A549; in the assay with DU-145) were 5.4 µg/mL (≈ 17.3 µM), 6.2 µg/mL (≈ 19.9 µM) and 3.8 µg/mL (≈ 12.2 µM), respectively. Moreover, the results for the inhibition at 10 µg/mL in assay [2] and in assay [3] were 45.2% and 56.3%, respectively.

Consider `CC(C)=CCc1c(O)cc2oc3c(CC=C(C)C)c(O)ccc3c(=O)c2c1O`, for which the IC50 in assay [1] is 4.4 µg/mL (≈ 11.6 µM); in the assay on A549, 5 µg/mL (≈ 13.1 µM); in the assay with DU-145, 2.8 µg/mL (≈ 7.36 µM). Besides, the inhibition at 10 µg/mL is 31.6% in assay [2] and 67.2% in assay [3].

As to `CC(C)=CCOc1cc(O)c2c(=O)c3ccc(O)cc3oc2c1`, the IC50 was 5.3 µg/mL (≈ 17 µM) in assay [1], 6.9 µg/mL (≈ 22.1 µM) in the assay with A549, 3.7 µg/mL (≈ 11.8 µM) in the assay on DU-145 and 20.2 µg/mL (≈ 64.7 µM) in [6]. For the same compound, in assay [3], the inhibition at 10 µg/mL came to 4.21%.

Regarding `CC(C)=CCOc1ccc2c(=O)c3c(O)c(CC=C(C)C)c(OCC=C(C)C)cc3oc2c1`, the figures for the half-inhibitory concentration (IC50) (in assay [1]; in the assay with A549; in the assay with DU-145) were 7.5 µg/mL (≈ 16.7 µM), 7.9 µg/mL (≈ 17.6 µM) and 4.3 µg/mL (≈ 9.59 µM), respectively. The figures for the inhibition at 10 µg/mL in assay [2] and in [3] were 10.1% and 7.56%, respectively.

As for `CC(C)=CCOc1ccc2c(=O)c3c(O)cc(OCC=C(C)C)cc3oc2c1`, the IC50 in [1] was above 10 µg/mL; with A549 it was 9.3 µg/mL (≈ 24.4 µM); in the assay on DU-145 it was above 10 µg/mL. In addition, the inhibition at 10 µg/mL in [2] turned out to be 5.32%; in assay [3], 13.3%.

In the case of `CC(C)=CCOc1ccc2c(=O)c3c(OCC=C(C)C)cc(OCC=C(C)C)cc3oc2c1`, the IC50 was above 10 µg/mL in assay [1], above 10 µg/mL in the assay on A549 and 6.3 µg/mL (≈ 14 µM) in the assay on DU-145. The inhibition at 10 µg/mL in [2] worked out at 64.3%; in assay [3], 54.9%.

On to `CC1(C)C=Cc2c(cc3oc4cc(O)ccc4c(=O)c3c2O)O1`, for which, in the assay on Neutrophil, the “Ratio IC50” value came out at 15. Besides, the concentration for half-maximal inhibition (IC50) was determined as 4.6 µg/mL (≈ 14.8 µM) with KB; 5.5 µg/mL (≈ 17.7 µM) in assay [1]; 5.8 µg/mL (≈ 18.7 µM) with A549; 4.4 µg/mL (≈ 14.2 µM) with DU-145; 0.46 µg/mL (≈ 1.48 µM) in assay [6]; 0.64 µg/mL (≈ 2.06 µM) in [7].

As for `CC(C)=CCCC1(C)C=Cc2c(cc3oc4cc(O)ccc4c(=O)c3c2O)O1` (configuration not stated), the “Ratio IC50” value in the assay on Neutrophil came to 15. Moreover, the IC50 in the assay with KB stood at 6.2 µg/mL (≈ 16.4 µM); in [1], 6 µg/mL (≈ 15.9 µM); in the assay with A549, 6.6 µg/mL (≈ 17.4 µM); with DU-145, 6.2 µg/mL (≈ 16.4 µM); in assay [6], 5.43 µg/mL (≈ 14.3 µM); in assay [7] it was 8.75 µg/mL (≈ 23.1 µM).

For the compound `CC1(C)C=Cc2c(cc(O)c3c(=O)c4ccc(O)cc4oc23)O1`, the IC50 in the assay with KB is 4.8 µg/mL (≈ 15.5 µM); in [1], 0.9 µg/mL (≈ 2.9 µM); with A549, 5.8 µg/mL (≈ 18.7 µM); in the assay with DU-145, 5.1 µg/mL (≈ 16.4 µM); in [6], 3.97 µg/mL (≈ 12.8 µM). In addition, in assay [3], the inhibition at 10 µg/mL stood at 18.4%.

`CC(C)=CCCC1(C)C=Cc2c(cc(O)c3c(=O)c4ccc(O)cc4oc23)O1` (configuration not stated): the “Ratio IC50” value in the assay on Neutrophil came out at 200. Further, the IC50 in the assay with KB was determined as 5.3 µg/mL (≈ 14 µM); in [1], 5.7 µg/mL (≈ 15.1 µM); in the assay on A549 it was 5.1 µg/mL (≈ 13.5 µM); in the assay on DU-145 it was 5.2 µg/mL (≈ 13.7 µM); in assay [8] it was 35.6 µg/mL (≈ 94.1 µM); in assay [7] it was 0.49 µg/mL (≈ 1.29 µM).

For `CC1(C)Oc2cc3oc4cc(O)ccc4c(=O)c3c(O)c2C(O)C1O` (configuration not stated), the IC50 in the assay on KB is 6.3 µg/mL (≈ 18.3 µM); in [1] it was 6.8 µg/mL (≈ 19.7 µM); in the assay on A549, 5.9 µg/mL (≈ 17.1 µM); in the assay on DU-145, 5.4 µg/mL (≈ 15.7 µM); in assay [6], 2.49 µg/mL (≈ 7.23 µM). Also, in assay [3], the inhibition at 10 µg/mL amounted to 35.3%.

Regarding `CC(C)=CCCC1(C)Oc2cc3oc4cc(O)ccc4c(=O)c3c(O)c2C(O)C1O` (configuration not stated), the “Ratio IC50” value with Neutrophil amounted to 15. The half-maximal inhibitory concentration (IC50) in the assay with KB is above 10 µg/mL; in assay [1], above 10 µg/mL; in the assay on A549, above 10 µg/mL; in the assay on DU-145, above 10 µg/mL; in assay [6], 4.3 µg/mL (≈ 10.4 µM); in assay [7], 5.75 µg/mL (≈ 13.9 µM).

Regarding `CC1(C)Oc2cc(O)c3c(=O)c4ccc(O)cc4oc3c2C(O)C1O` (configuration not stated), the IC50 with KB was above 10 µg/mL; in assay [1] it was 0.8 µg/mL (≈ 2.32 µM); in the assay with A549, 9.9 µg/mL (≈ 28.8 µM); with DU-145 it was 6.7 µg/mL (≈ 19.5 µM). Moreover, the inhibition at 10 µg/mL was found to be 8.63% in [2] and 6.37% in assay [3].

Take `CC(C)=CCCC1(C)Oc2cc(O)c3c(=O)c4ccc(O)cc4oc3c2C(O)C1O` (configuration not stated): in the assay on Neutrophil, the “Ratio IC50” value is on record as 15. Besides, the IC50 was above 10 µg/mL in the assay on KB; above 10 µg/mL in assay [1]; above 10 µg/mL in the assay on A549; above 10 µg/mL in the assay with DU-145; 2.56 µg/mL (≈ 6.21 µM) in assay [6]; 8.46 µg/mL (≈ 20.5 µM) in assay [7].

`O=c1c2ccc(O)cc2oc2cc(O)cc(O)c12`: the IC50 in assay [1] was above 10 µg/mL; in the assay with A549 it was above 10 µg/mL; in the assay with DU-145, above 10 µg/mL; in [6] it was 5.84 µg/mL (≈ 23.9 µM). In addition, the inhibition at 10 µg/mL in assay [3] was found to be 16%.

On to `c1ccc2c(c1)[I+]c1ccccc1-2` [DIPHENYLENEIODONIUM], for which the half-maximal inhibitory concentration (IC50) in assay [6] came to 0.7 µg/mL.

As for `CC(C)=CCC[C@]1(C)C=Cc2c(O)c3c(c(CC=C(C)C)c2O1)O[C@]12C(=C[C@@H]4C[C@H]1C(C)(C)O[C@@]2(C/C=C(/C)C(=O)O)C4=O)C3=O` [GAMBOGIC ACID], the concentration for half-maximal inhibition (IC50) came out at 0.3 µg/mL (≈ 0.477 µM) with KB, 0.4 µg/mL (≈ 0.636 µM) in assay [1], 0.5 µg/mL (≈ 0.795 µM) in the assay on A549 and 0.3 µg/mL (≈ 0.477 µM) in the assay on DU-145.

For the compound `CC(=O)O[C@H]1C(=O)[C@@]2(C)[C@H]([C@H](OC(=O)c3ccccc3)[C@]3(O)C[C@H](OC(=O)[C@H](O)[C@@H](NC(=O)c4ccccc4)c4ccccc4)C(C)=C1C3(C)C)[C@]1(OC(C)=O)CO[C@@H]1C[C@@H]2O` [PACLITAXEL], the results for the IC50 (in the assay with KB; in assay [1]; with DU-145) were 0.0016 µg/mL (≈ 0.00187 µM), 0.0011 µg/mL (≈ 0.00129 µM) and 0.0024 µg/mL (≈ 0.00281 µM), respectively.

In the case of `O=S(=O)(F)Cc1ccccc1` [PHENYLMETHYLSULFONYLFLUORIDE], the IC50 in assay [7] is 131 µg/mL (≈ 752 µM).
